≈ marks a conversion by molar mass, not a printed value.
Key:
[1] = system: Mycobacterium tuberculosis; assay: Growth inhibition of Mycobacterium bovis BCG ATCC 35743 at dormant stage at 0.78 ug/ml measured after 12 days by nitrate reductase dye based two fold dilution method relative to control; type: functional; conditions: BCG str. ATCC 35743, 288 h, read-out: GI
In short: (§1)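 M. bovis BCG was grown in Dubos medium and assayed in Mycobacterium pheli minimal medium (pH 6.6), with compounds from DMSO stocks. Incubation lasted 8 days for active and 12 days for dormant cultures. Viability was read by nitrate reductase at 540 nm against cell-free blanks, with vehicle set as 100% growth. Primary screen was at 30, 10 and 3 µg/ml, in triplicate, mean ± SD. MIC was taken from dose-response curves.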

[2] = Cytotoxicity against human THP1 cells assessed as growth inhibition at 100 ug/ml measured after 48 hrs by MTT assay relative to control; type: toxicity, cell-based, THP-1; conditions: read-out: GI
In short: (§2)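 MTT assay with 48 h compound exposure. THP-1 macrophages made by 24 h PMA treatment. Each concentration tested in triplicate in one experiment. % cytotoxicity = (control−test)/(control−blank)×100, with control = cells + DMSO and blank = medium without cells. IC50 from % survival versus concentration plots.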

[3] = Cytotoxicity against human THP1 cells measured after 48 hrs by MTT assay; type: toxicity, cell-based, THP-1; in short: as §2
[4] = system: Mycobacterium tuberculosis; assay: Growth inhibition of Mycobacterium bovis BCG ATCC 35743 at dormant stage at 30 ug/ml measured after 12 days by nitrate reductase dye based two fold dilution method relative to control; type: functional; conditions: BCG str. ATCC 35743, 288 h, read-out: GI; in short: as §1
[5] = system: Mycobacterium tuberculosis; assay: Growth inhibition of Mycobacterium tuberculosis H37Ra ATCC 25177 at dormant stage at 0.78 ug/ml measured after 12 days by XTT dye based two fold dilution method relative to control; type: functional; conditions: H37Ra ATCC 25177, 288 h, read-out: GI
In short: (§3)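 MTB H37Ra was grown in Dubos medium, then exposed in Mycobacterium pheli minimal medium (pH 6.6) to compounds dissolved in DMSO. The assay ended on day 8 (active) or day 12 (dormant). Viable cells were measured by XTT reduction menadione assay at 470 nm, blank-corrected, relative to vehicle control. Triplicates were expressed as mean ± SD. MIC came from dose-response curves.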

[6] = Selectivity index, ratio of GI50 for HUVEC to MIC for Mycobacterium tuberculosis H37Ra ATCC 25177 at dormant stage
Staphylococcus aureus = assay: Growth inhibition of Staphylococcus aureus NCIM 2010 at 10 ug/ml measured after 12 hrs relative to control; type: functional; conditions: NCIM 2010, 12 h, read-out: GI
In short: (§4)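 Bacteria grown in LB at 37 °C and 180 rpm to OD 1. Compounds added to wells, then 0.1% inoculum of 1 OD culture (620 nm). Growth read as OD at 620 nm after 8 h for gram-negative and after 12 h for gram-positive strains.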

[7] = system: Mycobacterium tuberculosis; assay: Growth inhibition of Mycobacterium bovis BCG ATCC 35743 at active stage measured after 8 days by nitrate reductase dye based two fold dilution method; type: functional; conditions: BCG str. ATCC 35743, 192 h; in short: as §1
[8] = system: Mycobacterium tuberculosis; assay: Growth inhibition of Mycobacterium tuberculosis H37Ra ATCC 25177 at active stage at 50 ug/ml measured after 8 days by XTT dye based two fold dilution method relative to control; type: functional; conditions: H37Ra ATCC 25177, 192 h, read-out: GI; in short: as §3
[9] = system: Mycobacterium tuberculosis; assay: Growth inhibition of Mycobacterium tuberculosis H37Ra ATCC 25177 at dormant stage measured after 12 days by XTT dye based two fold dilution method; type: functional; conditions: H37Ra ATCC 25177, 288 h; in short: as §3
Bacillus subtilis = assay: Antibacterial activity against Bacillus subtilis NCIM 2079 measured after 12 hrs; type: functional; conditions: NCIM 2079, 12 h; in short: as §4
[10] = system: Mycobacterium tuberculosis; assay: Growth inhibition of Mycobacterium bovis BCG ATCC 35743 at active stage at 12.5 ug/ml measured after 8 days by nitrate reductase dye based two fold dilution method relative to control; type: functional; conditions: BCG str. ATCC 35743, 192 h, read-out: GI
[11] = system: Mycobacterium tuberculosis; assay: Growth inhibition of Mycobacterium tuberculosis H37Ra ATCC 25177 at active stage at 6.25 ug/ml measured after 8 days by XTT dye based two fold dilution method relative to control; type: functional; conditions: H37Ra ATCC 25177, 192 h, read-out: GI; in short: as §3
[12] = system: Mycobacterium tuberculosis; assay: Growth inhibition of Mycobacterium bovis BCG ATCC 35743 at dormant stage at 50 ug/ml measured after 12 days by nitrate reductase dye based two fold dilution method relative to control; type: functional; conditions: BCG str. ATCC 35743, 288 h, read-out: GI; in short: as §1
Pseudomonas fluorescens [13] = assay: Antibacterial activity against Pseudomonas fluorescens NCIM 2036 measured after 8 hrs; type: functional; conditions: NCIM 2036, 8 h; in short: as §4
Aspergillus flavus = assay: Antifungal activity against Aspergillus flavus NCIM 539 by standard agar method; type: functional
In short: (§5)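 MICs determined by standard agar method; DMSO as solvent control.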

Pseudomonas fluorescens [14] = assay: Growth inhibition of Pseudomonas fluorescens NCIM 2036 at 3 ug/ml measured after 8 hrs relative to control; type: functional; conditions: NCIM 2036, 8 h, read-out: GI; in short: as §4
[15] = system: Mycobacterium tuberculosis; assay: Growth inhibition of Mycobacterium bovis BCG ATCC 35743 at dormant stage at 6.25 ug/ml measured after 12 days by nitrate reductase dye based two fold dilution method relative to control; type: functional; conditions: BCG str. ATCC 35743, 288 h, read-out: GI; in short: as §1
[16] = system: Mycobacterium tuberculosis; assay: Growth inhibition of Mycobacterium tuberculosis H37Ra ATCC 25177 at active stage at 3.13 ug/ml measured after 8 days by XTT dye based two fold dilution method relative to control; type: functional; conditions: H37Ra ATCC 25177, 192 h, read-out: GI; in short: as §3
[17] = Cytotoxicity against primary HUVEC assessed as growth inhibition at 100 ug/ml measured after 48 hrs by MTT assay relative to control; type: toxicity, cell-based; conditions: human, read-out: GI
[18] = system: Mycobacterium tuberculosis; assay: Growth inhibition of Mycobacterium tuberculosis H37Ra ATCC 25177 at active stage at 25 ug/ml measured after 8 days by XTT dye based two fold dilution method relative to control; type: functional; conditions: H37Ra ATCC 25177, 192 h, read-out: GI; in short: as §3
Pseudomonas fluorescens [19] = assay: Growth inhibition of Pseudomonas fluorescens NCIM 2036 at 30 ug/ml measured after 8 hrs relative to control; type: functional; conditions: NCIM 2036, 8 h, read-out: GI; in short: as §4
Aspergillus niger = assay: Antifungal activity against Aspergillus niger NCIM 1196 by standard agar method; type: functional; in short: as §5
[20] = Cytotoxicity against […]-differentiated human THP1 cells assessed as growth inhibition at 100 ug/ml measured after 48 hrs by MTT assay relative to control; type: toxicity, cell-based, THP-1; conditions: read-out: GI; in short: as §2
[21] = Selectivity index, ratio of GI50 for human A549 cells to MIC for Mycobacterium tuberculosis H37Ra ATCC 25177 at dormant stage; type: toxicity, cell-based; conditions: read-out: Selectivity Index
In short: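 SI is the cell-line GI50 divided by the dormant-stage mycobacterial MIC. […] THP-1 macrophages were PMA-differentiated for 24 h.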

[22] = system: Mycobacterium tuberculosis; assay: Growth inhibition of Mycobacterium tuberculosis H37Ra ATCC 25177 at dormant stage at 1.56 ug/ml measured after 12 days by XTT dye based two fold dilution method relative to control; type: functional; conditions: H37Ra ATCC 25177, 288 h, read-out: GI; in short: as §3
[23] = system: Mycobacterium tuberculosis; assay: Growth inhibition of Mycobacterium bovis BCG ATCC 35743 at dormant stage at 3.13 ug/ml measured after 12 days by nitrate reductase dye based two fold dilution method relative to control; type: functional; conditions: BCG str. ATCC 35743, 288 h, read-out: GI; in short: as §1
[24] = system: Mycobacterium tuberculosis; assay: Growth inhibition of Mycobacterium bovis BCG ATCC 35743 at dormant stage at 100 ug/ml measured after 12 days by nitrate reductase dye based two fold dilution method relative to control; type: functional; conditions: BCG str. ATCC 35743, 288 h, read-out: GI; in short: as §1

Row | Compound | inhibition of growth at 0.78 µg/mL [1] [%] | inhibition at 48 h, 100 ug/ml [2] [%] | GI50 at 48 h [3] [µg/mL] | inhibition of growth at 30 µg/mL [4] [%] | inhibition of growth at 0.78 µg/mL [5] [%] | Selectivity Index [6] | inhibition of growth at 10 µg/mL (Staphylococcus aureus) [%] | IC50 [7] [µg/mL] | IC90 [7] [µg/mL] | inhibition of growth at 50 µg/mL [8] [%] | IC50 [9] [µg/mL] | IC90 [9] [µg/mL] | MIC (Bacillus subtilis) [µg/mL] | inhibition of growth at 12.5 µg/mL [10] [%] | inhibition of growth at 6.25 µg/mL [11] [%] | inhibition of growth at 50 µg/mL [12] [%] | MIC (Pseudomonas fluorescens [13]) [µg/mL] | MIC (Aspergillus flavus) [µg/mL] | inhibition of growth at 3 µg/mL (Pseudomonas fluorescens [14]) [%] | inhibition of growth at 6.25 µg/mL [15] [%] | further results
1 | COc1ccc2nc(Cl)c(/C=C3\SC(=S)NC3=O)cc2c1 | -31.1 | 26.3 | > 100 | -6.75 | -36 | 20.8 | 99.8 | 3.7 (≈ 11 µM) | 5 (≈ 14.8 µM) | 101 | 3.3 (≈ 9.8 µM) | 4.7 (≈ 14 µM) | > 30 | 96 | 55.2 | 99 | > 30 | 100 (≈ 297 µM) | 76.2 | 89.9 | inhibition of growth at 3.13 µg/mL [16]: 38.4%; inhibition at 48 h, 100 ug/ml [17]: 29.4%; inhibition of growth at 25 µg/mL [18]: 90.2%; inhibition of growth at 30 µg/mL (Pseudomonas fluorescens [19]): 70.9%; MIC (Aspergillus niger): 150 µg/mL (≈ 445 µM); inhibition at 48 h, 100 ug/ml [20]: 30.2%; selectivity ratio [21]: 20.8; inhibition of growth at 1.56 µg/mL [22]: -25.3%; inhibition of growth at 3.13 µg/mL [23]: -4.93%; inhibition of growth at 100 µg/mL [24]: 97.7%
2 | Cc1cccc2cc(/C=C3\SC(=S)NC3=O)c(Cl)nc12 | -16.3 | 13.2 | > 100 | 60.5 | -16.1 | 7.8 | -9.23 | 3.7 (≈ 11.5 µM) | 6.5 (≈ 20.3 µM) | 102 | 7.6 (≈ 23.7 µM) | 12.9 (≈ 40.2 µM) | > 30 | 99.5 | 48.4 | 100 | > 30 | 100 (≈ 312 µM) | 16.9 | 62.9 | inhibition of growth at 3.13 µg/mL [16]: 39.9%; inhibition at 48 h, 100 ug/ml [17]: 14.9%; inhibition of growth at 25 µg/mL [18]: 105%; inhibition of growth at 30 µg/mL (Pseudomonas fluorescens [19]): 59%; MIC (Aspergillus niger): 150 µg/mL (≈ 468 µM); inhibition at 48 h, 100 ug/ml [20]: 2.58%; selectivity ratio [21]: 7.8; inhibition of growth at 1.56 µg/mL [22]: -17.5%; inhibition of growth at 3.13 µg/mL [23]: -5.18%; inhibition of growth at 100 µg/mL [24]: 95%

Source: ChEMBL document CHEMBL3877264, “Quinolidene-rhodanine conjugates: Facile synthesis and biological evaluation” (Eur J Med Chem, 2017)
